# Bioassay records from PubChem BioAssay.
# FXN GAA850 act: frataxin GAA850 promoter activation. activation, % at 6 µM. HEK293 lucGAA850 FXN promoter luciferase reporter, 24 h; percent of 10 µM SAHA response. actives 0.56% (n = 360,000);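 active = activation above the average of all compounds screened plus 3 SD, cutoff fixed separately per campaign, cut at about 7.5% in these data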;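 note: 0% = DMSO wells and 100% = 10 µM SAHA wells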
# AHR act: activators of human aryl hydrocarbon receptor. P35869. AHR-responsive luciferase reporter cells, luminescence. activation, % at 5 µM. actives 2.5% (n = 320,000). AID 2796; in the data active = activation above about 47%;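 note: 0% = vehicle wells and 100% = reference agonist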
# STAT3 act: activators of IL-6 induced STAT3 signaling | U3A cells, IL-6 STAT3-luciferase reporter, luminescence; 100% = signal with IL-6 EC80 alone | activation (% of control), % at 5.6 µM | actives 0.91% (n = 190,000);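 active = activation above the screen-wide mean of compound activation plus 3 SD, cut at about 130% in these data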;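 note: 0% = background luminescence of wells with medium and substrate only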
#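 Assay system – human STAT1-deficient U3A cells with stable STAT3-luciferase reporter · Also added – IL-6 (33 ng/mL) · Schedule – compound 1 h, then IL-6 6 h at 37 °C · Technique – reporter luminescence signal · Evaluation – % activation versus median of IL-6-stimulated wells · Benchmarks – IL-6-only wells as 100% reference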
# ABCB6 inh 2: human ABCB6 transporter inhibition; K562-ABCB6 porphyrin accumulation, flow cytometry, 1 h; active compounds read low; actives 0.19% (n = 360,000); fluorescence ratio to DMSO, % at 10 µM; Q9NP58;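 active = fluorescence ratio to DMSO below 75%, the collection mean minus 3 SD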;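 note: signal is porphyrin accumulated inside mitochondria; 100% equals median channel fluorescence of DMSO control wells; lower ratio means ABCB6 inhibition with less porphyrin fluorescence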
# AHR act confirm: confirmation of human aryl hydrocarbon receptor activators; shares compounds with AHR act; human cells, AHR-responsive luciferase reporter, luminescence; activation, % at 9 µM; actives 87% (n = 2,300); in the data active = activation above about 49%;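 note: HepG2 hepatoma cells carrying a DRE-driven firefly luciferase reporter; 0% = vehicle wells and 100% = reference agonist wells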
# PXR act counter: PXR activation, counter-screen for AHR activators; shares compounds with AHR act; cell-based PXR reporter, luciferase luminescence; activation, % at 11.6 µM; actives 88% (n = 2,300); AID 434939; in the data active = activation above about 11%;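 note: human hepatoma DPX-2 cells expressing full-length human PXR; 0% = DMSO and 100% = reference agonist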
# * = called active by the depositor; . = no result shown. In the library only some 3.3% were active in any assay of this set; here they are far more common.
SMILES,FXN GAA850 act,AHR act,STAT3 act,ABCB6 inh 2,AHR act confirm,PXR act counter
Cc1cccc(-n2ncc3c(NCCCn4ccnc4)ncnc32)c1,3,83*,108,97,57*,45*
CN1C(=O)/C(=C\c2ccccc2OCc2ccccc2)SC1=S,2,81*,.,93,87*,19*
CC(=O)c1cc(F)ccc1OCC(=O)Nc1ccc2c(c1)OCO2,4,94*,.,100,105*,29*
O=c1nc2c(-c3ccccc3F)n[nH]n2c2ccccc12,6,111*,123,89,182*,26*
COc1ccc(CC(=O)Nc2ccc3c(c2)CCC3)cc1,5,-3,98,105,.,.
O=C(Nc1ccc(F)c(F)c1)c1oc2ccccc2c1NC(=O)C1CCCO1 (stereo not drawn),3,81*,86,93,135*,24*
O=C1C(c2cc(=O)c3ccccc3[nH]2)=C(O)c2ccccc21,4,167*,95,105,191*,25*
CC(=O)N(Cc1ccco1)c1nc(C(=O)Nc2ccc(Cl)cc2)c(C)s1,0,90*,95,99,66*,63*
Cc1[nH]c2ccccc2c1/C=N/n1cnnc1,-1,20,105,101,.,.
CC(=O)c1ccc(NC(=O)c2cc(Cl)nc3ccccc23)cc1,1,96*,88,105,82*,.
CC(=O)Nc1ccc(N=NC2C(=O)N(C(N)=S)N=C2C)cc1 (stereo not drawn),3,104*,.,103,112*,16*
Cc1cc(C)cc(Nc2nc3c([nH]2)c(=O)n(C)c(=O)n3C)c1,-1,95*,72,97,38,27*
Oc1ccc(/C=N/Nc2ncnc3nc[nH]c23)cc1,6,4,.,92,.,.
O=C(Nc1ccccc1)c1cccc(S(=O)(=O)Nc2ccccn2)c1,0,3,100,105,.,.
CCn1c2ccccc2c2cc(NC(=O)N3CCOCC3)ccc21,2,118*,109,111,99*,109*
Cc1nnc(N/N=C/c2ccc(-c3ccccc3F)o2)n1N,3,109*,121,101,75*,24*
CCc1ccc2oc(-c3cc(N=Cc4cccc(OC)c4O)ccc3O)nc2c1,.,125*,70,.,113*,9
O=C1c2ccccc2NC(c2ccc(Br)s2)N1O (stereo not drawn),.,80*,.,.,81*,25*
CN1C(=O)/C(=C/c2ccccc2OCc2ccccc2F)NC1=S,0,93*,101,85,79*,85*
Cc1cccc(Nc2nc(-c3ccc(F)c(C)c3)cs2)n1,4,95*,.,87,134*,34*
O=C(Cc1ccsc1)NCC(=O)Nc1ccccc1Br,2,-1,.,95,.,.
CC(C)=NNc1nc(-c2ccccc2)cs1,1,102*,121,97,107*,15*
Cc1ccc2c(ccc[n+]2CC(=O)c2ccccc2)c1,2,9,103,124,.,.
Cn1cc(C(=O)N/N=C/C(Br)=C/c2ccccc2)ccc1=O,6,116*,97,138,143*,11*
CCc1cccc(C)c1NC(=O)c1ccc2c(c1)CCN2S(C)(=O)=O,0,1,.,106,.,.
SMILES,FXN GAA850 act,AHR act,STAT3 act,ABCB6 inh 2,AHR act confirm,PXR act counter
COC(=O)c1cc(NC(=O)c2cccc([N+](=O)[O-])c2C)ccc1Cl,3,1,94,94,.,.
CN1CCN(C(=O)C2=C[C@@H](c3coc4ccccc4c3=O)C[C@@H](OCCCCO)O2)CC1,2,2,.,98,.,.
CCc1ccc(OCC(=O)O/N=C(\N)c2ccncc2)cc1,4,9,.,99,.,.
COc1ccc2nnc(-c3ccc(C(F)(F)F)cc3)n2n1,2,81*,.,89,105*,18*
Cc1cc(NC(=O)c2ccccc2-c2ccccc2)ccc1Br,-2,94*,78,100,93*,153*
COc1cccc(C(=O)Nc2cc(NC(=O)c3cccs3)ccc2C)c1OC,1,15,.,98,.,.
CCn1cc(C(=O)Nc2cc3c(cc2NC(C)=O)OCCO3)c(=O)c2ccc(C)nc21,.,.,102,.,.,.
COc1cccc(-n2cc(-c3ccc(F)cc3)[nH]c2=S)c1,5,108*,.,99,12,52*
Cc1sc(NC(=O)c2ccc(Cl)s2)c(C(N)=O)c1C,4,98*,159*,98,123*,24*
C/C(=N/NC(=O)Nc1ccccc1)c1ccc(C)cc1,1,105*,106,99,76*,20*
COc1ccc(NC(=O)CSc2nc3[nH]ncc3c(=O)[nH]2)c(OC)c1,1,5,.,94,.,.
CCc1ccc(-c2cc(C(=O)NN3CCOCC3)c3ccccc3n2)cc1,0,4,103,98,.,.
CCOC(=O)c1cc(-c2ccccc2)sc1N,5,0,101,99,.,.
Cn1c(/C=C/c2ccccc2[N+](=O)[O-])nc2ccccc2c1=O,6,.,.,94,.,.
Cn1cccc1C(=O)C(=O)Nc1cccc(Cl)c1Cl,6,92*,157*,99,104*,10*
Cc1ccccc1/C=C1\OC(=O)c2ccccc21,0,-3,90,93,.,.
CCN(CC)C(=O)Cn1cc(C(=O)C(=O)N2CCc3ccccc32)c2ccccc21,-2,98*,100,102,89*,243*
CC1(Cc2ccc(Cl)c(Cl)c2)C(=O)Nc2ccc(S(=O)(=O)NC3CCCCC3)cc21 (stereo not drawn),3,.,.,95,.,.
Brc1ccc(-c2nc(-c3ccccc3)no2)o1,4,124*,114,100,148*,19*
CCc1ccccc1NC1=NCC(=O)N1Cc1ccc2c(c1)OCO2,-1,33,104,99,.,.
Cn1cc(Cl)c(C(=O)Nc2nccs2)n1,2,3,.,97,.,.
c1ccc(-c2nc3cc4ccccc4cc3[nH]2)nc1,0,114*,28,99,44,23*
O=C(N/N=C/c1ccc(Cl)c([N+](=O)[O-])c1)c1cc(-c2ccc3c4c(cccc24)CC3)n[nH]1,1,31,.,91,.,.
Cc1ccc(NC2CC(C)NC(=S)N2)cc1 (stereo not drawn),0,1,.,104,.,.
CCOc1ncccc1C(=O)Nc1ccc2c(c1)OCO2,1,110*,97,100,130*,32*
CN(C)c1ccc(NC2=C(Cl)C(=O)c3ccccc3C2=O)cc1,-5,135*,93,98,76*,13*
CCOC(=O)C1=C(N)OC2=C(C(=O)CC(C)(C)C2)C1c1ccccc1OCC#N (stereo not drawn),2,0,104,99,.,.
CC[C@@]1(C(=O)OC)N[C@H](CN(C)C(C)=O)[C@@H]2C(=O)N(Cc3ccccc3)C(=O)[C@@H]21,1,-1,.,100,.,.
COc1ccc2sc(-c3ccc(N(C)C)cc3)c(C#CCCO)c2c1,5,109*,.,104,129*,19*
O=C(CN1CCCC1)Nc1sc2c(c1C(=O)Nc1ccc(Br)cc1)CCC2,-1,79*,.,91,104*,52*
